# High-throughput results from PubChem.
# MrgX1 antag = blocks BAM8-22 activation of human MrgX1 receptor; B-score at 10 µM; AID 588676; Q96LB2; MRGX1-HEK293 calcium flux, Fluo-4, BAM8-22 antagonism; hits give low values; actives 1.3% (n = 310,000);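 active = calcium-response B-score plate-corrected more than 3 library SD below zero, starting fluorescence within 5 deviations, no agonist response on first addition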;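 also: peak minus trough fluorescence over baseline after final BAM8-22 challenge near maximal dose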
# Target sequence (Q96LB2 whole entry, looked up): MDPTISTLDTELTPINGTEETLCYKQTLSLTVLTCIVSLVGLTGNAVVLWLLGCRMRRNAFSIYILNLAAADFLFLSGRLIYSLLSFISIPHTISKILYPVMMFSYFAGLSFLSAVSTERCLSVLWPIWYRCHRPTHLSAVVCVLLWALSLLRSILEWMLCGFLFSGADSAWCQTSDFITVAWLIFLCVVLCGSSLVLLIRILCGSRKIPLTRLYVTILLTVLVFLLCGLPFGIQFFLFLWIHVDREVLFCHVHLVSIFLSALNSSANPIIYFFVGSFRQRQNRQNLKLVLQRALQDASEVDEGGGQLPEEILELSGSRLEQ
# MrgX1 PAM = allosterically activates human MrgX1 receptor signaling; Q96LB2; actives 0.63% (n = 310,000); MrgX1-HEK293, Fluo-4 calcium flux, FDSS; hits give high values; AID 588675; B-score at 10 µM;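 active = plate-corrected calcium response at least 3 library SD above typical, normal starting fluorescence, not activating the receptor alone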;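 also: compound read alongside a low EC10 to EC30 dose of BAM8-22 agonist; peak minus trough fluorescence over baseline measured at the second addition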
# MrgX1 ag = agonists of human MrgX1 receptor | Q96LB2 | MrgX1-HEK293 cells, Fluo-4 calcium fluorescence, agonist mode; hits give high values | B-score at 10 µM | actives 0.44% (n = 310,000);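 active = calcium response B-score plate-corrected fluorescence ratio at least 3 library SD, with starting fluorescence B-score inside 5 SD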
#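 Test system: HEK293 cells stably expressing human MrgX1 receptor; Input: fifteen thousand cells per well; Dosing: compound delivered in addition one of three; Schedule: overnight seeding, then 1 h dark dye loading; Technique: Fluo-4 NW calcium fluorescence; Measure: B-scored fluorescence response ratio; Controls: positive and negative controls per plate.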
# RGS4 block = human RGS4 inhibition; B-score at 10 µM; AID 463165; actives 0.45% (n = 310,000); HEK293 M3R/RGS4 inducible, Fluo-4 calcium flux; hits give high values; triggered by carbachol at its EC20; P49798;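 active = B-score, a plate-corrected calcium signal, over three deviations above library mean, with baseline fluorescence within five deviations of library mean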;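 also: RGS4 expression induced by doxycycline in cells with stable M3 receptor; B-score is computed from the integrated fluorescence ratio over baseline after carbachol; higher B-score means a larger calcium signal and so more RGS4 inhibition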
# Target sequence (P49798 whole entry, looked up): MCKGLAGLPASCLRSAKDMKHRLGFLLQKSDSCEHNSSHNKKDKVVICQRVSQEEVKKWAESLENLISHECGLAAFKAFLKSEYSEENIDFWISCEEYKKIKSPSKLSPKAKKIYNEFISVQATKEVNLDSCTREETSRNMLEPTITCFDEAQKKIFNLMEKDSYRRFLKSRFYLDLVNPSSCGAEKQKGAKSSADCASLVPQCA
# RGS4 act = RGS4 potentiation or activation | HEK293 M3R/inducible RGS4, carbachol calcium flux Fluo4; hits give low values | B-score at 10 µM | actives 0.92% (n = 310,000) | AID 463111;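 active = B-score of the integrated calcium signal more than 4 SD below the library mean, with starting fluorescence not abnormally high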;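 also: negative B-score means reduced calcium response which marks RGS4 activation or potentiation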
#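 Detection: kinetic calcium fluorescence imaging with Fluo4-AM dye, 2 µM / Material: HEK293 cells with stable M3R and inducible RGS4 / Schedule: recording 10 s baseline at 1 Hz, 100 s post-agonist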
# MrgX1 ant reconf = confirmation of human MrgX1 receptor antagonists | MrgX1-HEK293, BAM8-22 calcium flux, Fluo-4; hits give low values | actives 19% (n = 2,300) | AID 602420 | shares compounds with MrgX1 antag | remaining BAM8-22 calcium response % of control (hits give low values), % at 10 µM;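 active = remaining agonist calcium response no higher than 100% minus 3 SD of agonist-only control wells, with starting fluorescence near control levels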;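 also: agonist BAM8-22 given at a near maximal EC90 to ECmax level; peak minus minimum fluorescence divided by baseline after agonist addition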
# HEK293 Ca flux = MrgX1 antagonist counter-screen hit in parental HEK293 cells. shares compounds with MrgX1 antag. Fluo-4 calcium fluorescence, FDSS. fluorescence ratio F(max-min)/F0 at 10 µM. actives 2% (n = 4,000). AID 624111;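 active = duplicate-averaged calcium fluorescence ratio at least three times the standard deviation of buffer wells, a nonspecific response in parental cells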
# HEK293 Ca counter = counter-screen for MrgX1 allosteric activators: effect in parental HEK293 cells | actives 0.4% (n = 4,000) | shares compounds with MrgX1 antag | parental HEK293 calcium flux, Fluo-4 fluorescence ratio; hits give high values | fluorescence ratio F(max-min)/F0 at 10 µM;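 active = calcium fluorescence ratio, averaged over duplicates, at least 3 SD of the buffer-well ratio, meaning a nonspecific response in receptor-free cells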;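 also: untransfected parental HEK293 lacking MrgX1 used as counterscreen for MrgX1 allosteric activators; fluorescence change taken during the second addition on a kinetic imager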
# HEK293 Ca cntr2 = MrgX1 activator counter-screen hit in parental HEK293 cells; AID 624115; actives 8.7% (n = 4,000); fluorescence ratio F(max-min)/F0 at 10 µM; shares compounds with MrgX1 antag; Fluo-4 calcium fluorescence (FDSS); hits give high values;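 active = calcium fluorescence ratio at least three times the spread of buffer wells, meaning a non-specific response in parental cells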
# The depositor's hits bear a star; i = inactive; · = no result shown. Compounds with a hit are over-represented: about 3.5% of the library has one in this group of screens.
SMILES,MrgX1 antag,MrgX1 PAM,MrgX1 ag,RGS4 block,RGS4 act,MrgX1 ant reconf,HEK293 Ca flux,HEK293 Ca counter,HEK293 Ca cntr2
COc1ccc(CC(=O)OCC(=O)Nc2ncc(Cl)cc2Cl)cc1,-4.69*,i,i,i,i,i,i,i,i
CCCNC(=O)C12CCC(C)(c3nc4cc(C)c(C)cc4nc31)C2(C)C (configuration not stated),i,i,i,i,i,·,·,·,·
O=C(Nc1cc2c(oc1=O)CCCC2=O)c1ccc(Cl)cc1,i,i,i,i,i,·,·,·,·
Cc1nnsc1SCCNC(=O)c1ccc(F)cc1,i,i,i,i,i,·,·,·,·
Cc1ccc(NC(=O)NCC2CC2(Cl)Cl)cc1 (configuration not stated),i,i,i,i,i,·,·,·,·
O=C(c1ccccc1)c1ccc(CN2C(=O)c3ccccc3C2=O)o1,-5.16*,i,i,i,i,i,i,i,i
O=c1cc(NS(=O)(=O)c2ccccc2)nc(SCc2c(Cl)cccc2Cl)[nH]1,-5.14*,i,i,i,i,i,i,i,i
COc1ccc(/C=C(/NC(=O)/C=C/c2ccccc2)C(=O)NCCCCCC(=O)O)cc1,i,i,i,i,i,·,·,·,·
CCOC(=O)c1c(C)[nH]c(C)c1S(=O)(=O)N(C)CC(=O)Nc1cc(C)ccc1OC,-9.1*,i,i,i,i,i,i,i,i
O=C(C1=C[C@H](c2ccccc2)C[C@H](OCc2ccc(CO)cc2)O1)N1CCOCC1,i,i,i,i,i,·,·,·,·
C=CCN1C(=O)c2ccc(C(=O)N(CC)CC(=O)Nc3c(F)cccc3F)cc2C1=O,i,i,i,i,i,·,·,·,·
COC(=O)CN1C(=O)C2(C(C#N)=C(N)Oc3n[nH]c(-c4cccs4)c32)c2ccccc21 (configuration not stated),i,i,i,i,i,·,·,·,·
O=C(NCc1ccco1)c1cnn2c(C(F)(F)F)cc(-c3ccccc3)nc12,-4.74*,i,i,i,i,i,i,i,i
COc1ccc(C2C(C#N)=C(N)OC3=C2C(=O)CC(C)(C)C3)c([N+](=O)[O-])c1OC (configuration not stated),i,i,i,i,i,·,·,·,·
COc1ccc(C(=O)N(c2ccc(OC)cc2)S(=O)(=O)c2cccs2)cc1,-4.93*,i,i,i,i,i,i,i,i
CC1c2[nH]c3ccccc3c2CCN1C(=O)Nc1ccccc1 (configuration not stated),-7.52*,i,i,i,i,i,i,i,i
O=[N+]([O-])c1c(Nc2cccc(O)c2)cc(Cl)c2nonc12,-11*,i,i,i,i,i,i,i,i
CCOC(=O)c1ccc2c(c1)nc(COc1ccc3ccccc3c1)n2CC,-5.18*,i,i,i,-7.28*,i,i,i,i
O=C(N1CCOCC1)N(CCN1CCOCC1)Cc1cccc(Cl)c1,i,i,i,i,i,·,·,·,·
O=C(CCc1nnc(C2CCCCC2)o1)N1CCN(C2CCCCC2)CC1,i,i,i,i,i,·,·,·,·
O=C(Nc1ccc2nc(-c3ccco3)c(-c3ccco3)nc2c1)N1CCCCCC1,i,i,i,i,i,·,·,·,·
O=C(COc1cccc2ccccc12)Nc1cc(Cl)ccc1C(=O)O,-7.55*,i,i,i,i,61.7%*,i,i,i
O=C(COc1ccc(Cl)cc1)NCCc1ccccn1,-5.23*,i,i,i,i,84.7%*,i,i,i
Cc1cnc(C(=O)OCC(=O)c2csc(N3CCCCC3)n2)cn1,-5.66*,i,i,i,i,i,i,i,i
O=C(COc1ccc(Cl)cc1)NCCCNC(=O)c1ccccn1,i,i,i,i,i,·,·,·,·
SMILES,MrgX1 antag,MrgX1 PAM,MrgX1 ag,RGS4 block,RGS4 act,MrgX1 ant reconf,HEK293 Ca flux,HEK293 Ca counter,HEK293 Ca cntr2
CCc1ccc(OC(C)C(=O)Nc2ccc(S(=O)(=O)Nc3nccs3)cc2)cc1 (configuration not stated),-6.55*,i,i,i,i,74.1%*,i,i,46.5*
Cc1cccc(-n2c(SCC(N)=O)nnc2-c2ccccn2)c1C,-8.27*,i,i,i,i,i,i,i,i
Cc1cccc(C)c1NC(=O)NC1CC2CCC(C1)N2Cc1cccs1 (configuration not stated),-7.51*,i,i,i,i,i,i,i,i
COc1ccccc1-n1c(CNC(=O)c2ccc(S(=O)(=O)N3CCCCC3)cc2)n[nH]c1=S,i,i,i,i,i,·,·,·,·
Cc1nn(CCO)c2nc(-c3cccs3)cc(C(F)(F)F)c12,-9.49*,i,i,i,i,i,i,i,i
CCNC(=O)C(=O)c1c(-c2ccccc2)[nH]c2ccccc12,i,i,i,i,i,·,·,·,·
CNC(=O)C(=O)N/N=C/c1cccnc1,i,i,i,i,i,·,·,·,·
CNC(=O)c1ccccc1Nc1ccc(SC(F)F)cc1,i,i,i,i,i,·,·,·,·
COc1cccc(NC(=O)CC2C(=O)NC3CCCCC3N2C(=O)c2ccc(F)cc2)c1 (configuration not stated),i,i,i,i,i,·,·,·,·
NC(=O)COC(=O)c1ccc(-c2ccccc2)cc1,i,i,i,i,i,·,·,·,·
CCCCOc1ccc(N2C(N)=NC(N)=NC23CCCCC3)cc1,i,i,i,i,i,·,·,·,·
NC(=O)SCC(=O)Nc1ccc(Cl)c(Cl)c1,i,i,i,·,·,·,·,·,·
COc1cc(NC(=O)c2cccs2)c(C(=O)OCC(=O)NC(=O)NC(C)(C)C)cc1OC,-4.55*,i,i,i,i,81.1%*,i,i,i
O=C(NCCNc1ccc([N+](=O)[O-])cc1)c1cccs1,i,i,i,i,i,·,·,·,·
COc1cccc(OC)c1NC(=O)CN1CCN(C)CC1,i,i,i,i,i,·,·,·,·
